Laboratory results taken from ChEMBL document CHEMBL3616459, “Antimicrobial peptides with potential for biofilm eradication: synthesis and structure activity relationship studies of battacin peptides” (J Med Chem, 2015).
≈ marks a conversion by molar mass, not a printed value. Calls of active or inactive are those of the source. The calls are words filed in the database; no cut-off is given here. Non-standard residues stand in square brackets, D forms with d. Residues, ends and D or L forms follow the SMILES beside them. ξ: configuration not given here. *: point of attachment. Hexanoyl(4ξ-Me) = CCC(C)CCC(=O)*; dDab = NCC[C@@H](N)C(=O)O; Dab = NCC[C@H](N)C(=O)O

How the values were obtained:
Pseudomonas aeruginosa [1] = test: Antimicrobial activity against Pseudomonas aeruginosa assessed as perturbed cell membrane at 2 times MIC measured after 24 hrs by scanning electron microscopy; type: functional, organism-based
Outline: (§1)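 Bacteria grown to OD600 0.3 in LB on glass slides for 24 h, then washed with 10 mM sodium phosphate pH 7.4. Treated 20 min with peptide in LB at twice the upper limit of its MIC, washed, and fixed in 4% glutaraldehyde 1 h. Dehydrated through graded ethanol, dried at 60 °C, platinum coated, and imaged by SEM at 10 kV.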

Pseudomonas aeruginosa [2] = test: Antimicrobial activity against Pseudomonas aeruginosa assessed as inner membrane permeability at 0.5 to 100 uM measured after 60 min by propidium iodide uptake assay
Erwinia amylovora = test: Bactericidal activity against Erwinia amylovora 1501 by time-kill assay; type: functional, organism-based
Outline: (§2)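 Time-kill assay. Overnight culture diluted in LB to mid-log phase, 10^5–10^8 CFU/mL; 100 μL added to 10 mL peptide in LB at 1×, 2×, 4× and 20× MIC. Incubated with shaking at 100 rpm, at 28 °C (Ea1501, Psa) or 37 °C (E. coli, P. aeruginosa, S. aureus). Samples at 0, 0.5, 1, 3, 6, 9 and 24 h serially diluted in 0.9% saline and plated; colonies counted after 24 h. Run in duplicate. Bactericidal means ≥2-log10 CFU/mL drop versus the no-antibiotic control.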

Staphylococcus aureus = test: Antimicrobial activity against Staphylococcus aureus after 24 hrs by spectrophotometry; type: functional
Outline: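 Broth microdilution in Luria broth. Overnight culture from a single colony, grown at 28 °C (Ea1501, Psa) or 37 °C (E. coli, S. aureus), adjusted to OD600 0.6. Peptide dissolved in LB with 0.5% acetic acid as a dilution series; 50 μL peptide plus 50 μL culture per well, triplicates.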

[3] = system: Pseudomonas syringae pv. actinidiae; test: Antimicrobial activity against Pseudomonas syringae pv. actinidiae 16027 preformed biofilms at 5 to 10 uM after 24 hrs; type: functional
Outline: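 Psa16027 biofilms formed 48 h without peptide, then washed. 100 μL of peptide (1, 5 or 50 μM) in LB, or LB alone, added and incubated a further 24 h at 28 °C. Crystal violet staining followed, with A560 estimation of biofilm mass and microscopy.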

Pseudomonas aeruginosa [4] = test: Antimicrobial activity against Pseudomonas aeruginosa preformed biofilms at 10 to 50 uM after 48 hrs; type: functional, organism-based
Outline: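 Biofilms preformed 48 h without peptide, then washed. Peptide at 10, 50 or 100 μM in LB added and incubated a further 24 h at 37 °C. Live/dead BacLight staining on coverslips, then fluorescence microscopy at 1000×.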

Pseudomonas aeruginosa [5] = test: Bactericidal activity against Pseudomonas aeruginosa at 20 times MIC after 9 hrs by time-kill assay relative to control; type: functional, organism-based; outline: as §2
Pseudomonas aeruginosa [6] = test: Bactericidal activity against Pseudomonas aeruginosa by time-kill assay; type: functional, organism-based; outline: as §2
Pseudomonas aeruginosa [7] = test: Inhibition of Pseudomonas aeruginosa biofilm formation at 10 to 50 uM after 48 hrs; type: functional, organism-based
Outline: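 P. aeruginosa or S. aureus biofilms grown 48 h on coverslips in 12-well plates, with peptide added at inoculation at 5, 10, 25, 50 or 100 μM. Coverslips rinsed, dried at 50 °C and stained with BacLight (SYTO 9/propidium iodide) for 25 min in the dark at room temperature. Examined by fluorescence microscopy at 1000×.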

Escherichia coli [8] = test: Antimicrobial activity against Escherichia coli assessed as perturbed cell membrane at 2 times MIC measured after 24 hrs by scanning electron microscopy; type: functional, organism-based; outline: as §1
Escherichia coli [9] = test: Bactericidal activity against Escherichia coli by time-kill assay; type: functional, organism-based; outline: as §2
Pseudomonas aeruginosa [10] = test: Antimicrobial activity against Pseudomonas aeruginosa assessed as outer membrane permeability at 0.5 to 100 uM measured after 1 min by N-phenylnaphthylamine uptake assay; type: functional, organism-based
Outline: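 Cells grown overnight in LB at 37 °C, then regrown to OD600 0.5, washed thrice and resuspended to OD600 0.5 in 10 mM phosphate buffer pH 7.0. Peptide (30 μL, 0.5–100 μM) added to 2.94 mL suspension, with NPN at 10 μM final. Fluorescence read at ex 350/em 420 nm, triplicate readings averaged.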

In the case of CCC(C)CCC(=O)N[C@H](CCN)C(=O)N[C@@H](CCN)C(=O)N[C@@H](CCN)C(=O)N[C@@H](CC(C)C)C(=O)N[C@H](Cc1ccccc1)C(=O)N[C@@H](CCN)C(=O)N[C@@H](CCN)C(=O)N[C@@H](CC(C)C)C(N)=O (stereo partly drawn) ({Hexanoyl(4ξ-Me)}-[dDab][Dab][Dab]L[dF][Dab][Dab]L-NH2), the Activity (Pseudomonas aeruginosa [1]) is reported as “Active”, the Activity (Pseudomonas aeruginosa [2]) is reported as “Active” and the Activity (Erwinia amylovora) is reported as “Dose-dependent effect”. For the same compound, the MIC (Staphylococcus aureus) was 1 µM (≈ 1 µg/mL), the Activity [3] was “Active” and the Activity (Pseudomonas aeruginosa [4]) was “Active”. For the same compound, the Activity (Pseudomonas aeruginosa [5]) was “Active”, the Activity (Pseudomonas aeruginosa [6]) was “Dose-dependent effect” and the inhibition (Pseudomonas aeruginosa [7]) was “Active”. For the same compound, the Activity (Escherichia coli [8]) was “Active”, the Activity (Escherichia coli [9]) was “Dose-dependent effect” and the Activity (Pseudomonas aeruginosa [10]) was “Active”.
